Key:
L1210 [1] = test: Tested for the reduction in inhibition of [3H]thymidine uptake in L1210 cells in the presence of 5 mg/mL human AGP; assay type: functional, Mus musculus
Procedure, shortened: (§1)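 Rapid-mixing, inhibitor-stop ³H-thymidine uptake into L1210 leukaemia cells run with 5 mg/mL human AGP present. Values are mean ± SD of three or more separate determinations. Significance of the difference from inhibition without AGP is taken at p ≤ 0.05.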

L1210 [2] = test: Inhibition of [3H]-thymidine uptake in L1210 cells in the presence of 5 mg/mL human AGP at 10 uM; assay type: functional, Mus musculus; procedure, shortened: as §1
L1210 [3] = test: Inhibition of [3H]thymidine uptake in L1210 cells at 10 uM; assay type: functional; conditions: Mus musculus
Procedure, shortened: (§2)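 ³H-thymidine uptake into L1210 leukaemia cells measured by a modified rapid-mixing technique with inhibitor-stop. Values are mean ± SD of three or more separate determinations. IC50 is interpolated from concentration–inhibition curves.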

L1210 [4] = test: Inhibition of [3H]thymidine uptake in L1210 cells; assay type: functional, cell-based; conditions: Mus musculus; procedure, shortened: as §2
L1210 [5] = test: Inhibition of [3H]thymidine uptake in L1210 cells at 1 uM; assay type: functional; conditions: Mus musculus; procedure, shortened: as §2
L1210 [6] = test: Inhibition of [3H]thymidine uptake in L1210 cells in the presence of 5 mg/mL human AGP at 1 uM; assay type: functional, Mus musculus; procedure, shortened: as §1
L1210 [7] = test: Tested for the reduction in inhibition of [3H]-thymidine uptake in L1210 cells in the presence of 5 mg/mL human AGP; NS, no significant reduction in inhibition by AGP; assay type: functional, cell-based; conditions: Mus musculus; procedure, shortened: as §1
L1210 [8] = test: Compound was tested for the inhibition of [3H]thymidine uptake in L1210 cells at 0.1 uM; assay type: functional; conditions: Mus musculus; procedure, shortened: as §2
L1210 [9] = test: Compound was tested (100 uM) for the inhibition of [3H]thymidine uptake in L1210 cells in the presence of 5 mg/mL human AGP; assay type: functional, Mus musculus; procedure, shortened: as §1
L1210 [10] = test: Compound was tested for the inhibition of [3H]thymidine uptake in L1210 cells at 100 uM; assay type: functional; conditions: Mus musculus; procedure, shortened: as §2
L1210 [11] = test: Compound was tested for the inhibition of [3H]thymidine uptake in L1210 cells at 3 uM; assay type: functional; conditions: Mus musculus; procedure, shortened: as §2

Row | SMILES | IC50 (L1210 [4]) | Reduction (L1210 [1]) | Inhibition (L1210 [2]) | inhibition at 10 µM (L1210 [3]) | inhibition at 1 µM (L1210 [5]) | Inhibition (L1210 [6]) | Reduction (L1210 [7]) | inhibition at 0.1 µM (L1210 [8]) | Inhibition (L1210 [9]) | inhibition at 100 µM (L1210 [10]) | inhibition at 3 µM (L1210 [11])
1 | CC(O)CNc1nc(NCc2ccc3c(c2)OCO3)c2nc(NCC(C)O)nc(NCc3ccc4c(c3)OCO4)c2n1 (configuration not stated) | 260 nM |  |  | 90% | 69% | 64% | No significant reduction in inhibition |  |  |  | 
2 | COCC(COc1nc(N2CCCCC2)c2nc(OCC(COC)OC)nc(N3CCCCC3)c2n1)OC (configuration not stated) | 1880 nM | 36% | 56% | 87% | 38% |  |  |  |  |  | 
3 | OCC(O)COc1nc(N2CCCCC2)c2nc(OCC(O)CO)nc(N3CCCCC3)c2n1 (configuration not stated) |  |  | 34% | 32% |  |  | No significant reduction in inhibition |  | 80% | 83% | 
4 | CC1(C)OC[C@@H](COc2nc(N3CCCCC3)c3nc(OC[C@@H]4COC(C)(C)O4)nc(N4CCCCC4)c3n2)O1 |  |  |  | 100% |  |  |  |  |  |  | 76%
5 | COc1ccc(CNc2nc(OCCO)nc3c(NCc4ccc(OC)cc4)nc(OCCO)nc23)cc1 | 670 nM |  |  | 88% | 40% |  | No significant reduction in inhibition |  |  |  | 
6 | OCCN(CCO)c1nc(NCc2ccccc2)c2nc(N(CCO)CCO)nc(NCc3ccccc3)c2n1 | 600 nM | 44% | 75% | 91% | 51% | 21% |  |  |  |  | 
7 | CC(O)CNc1nc(N(C)Cc2ccccc2)c2nc(NCC(C)O)nc(N(C)Cc3ccccc3)c2n1 (configuration not stated) | 700 nM | 77% |  |  | 56% | 12% |  | 24% |  |  | 

Continued by falling IC50 (L1210 [4]), values first:

Row | IC50 (L1210 [4]) | SMILES | Reduction (L1210 [1]) | Inhibition (L1210 [2]) | inhibition at 10 µM (L1210 [3]) | inhibition at 1 µM (L1210 [5]) | Inhibition (L1210 [6]) | Reduction (L1210 [7]) | inhibition at 0.1 µM (L1210 [8]) | Inhibition (L1210 [9]) | inhibition at 100 µM (L1210 [10]) | inhibition at 3 µM (L1210 [11])
8 | 8800 nM | OCC(O)COc1nc(N2CCCCC2)c2nc(OC[C@@H](O)CO)nc(N3CCCCC3)c2n1 (some centres not stated) | 22% | 29% | 37% |  |  |  |  |  | 91% | 
9 | 3700 nM | OCC(O)CNc1nc(N2CCCCC2)c2nc(NCC(O)CO)nc(N3CCCCC3)c2n1 (configuration not stated) | 64% | 20% | 55% | 18% |  |  |  |  |  | 
10 | 1100 nM | CC1(C)OC[C@H](COc2nc(N3CCCCC3)c3nc(OC[C@H]4COC(C)(C)O4)nc(N4CCCCC4)c3n2)O1 | 29% | 62% | 87% | 47% |  |  |  |  |  | 
11 | 930 nM | COc1ccc(CNc2nc(NCCO)nc3c(NCc4ccc(OC)cc4)nc(NCCO)nc23)cc1 | 40% |  |  | 56% | 35% |  | 10% |  |  | 
12 | 700 nM | COc1ccc(CNc2nc(NCC(C)O)nc3c(NCc4ccc(OC)cc4)nc(NCC(C)O)nc23)cc1 (configuration not stated) | 45% |  |  | 58% | 32% |  | 21% |  |  | 
13 | 500 nM | COc1ccc(CNc2nc(NCCO)nc3c(NCc4ccc(OC)c(OC)c4)nc(NCCO)nc23)cc1OC | 23% |  |  | 62% | 44% |  | 29% |  |  | 
14 | 430 nM | COc1ccc(CN(C)c2nc(OCCO)nc3c(N(C)Cc4ccc(OC)cc4)nc(OCCO)nc23)cc1 | 77% |  |  | 74% | 17% |  | 27% |  |  | 
15 | 220 nM | COc1ccc(CN(C)c2nc(OCCCO)nc3c(N(C)Cc4ccc(OC)cc4)nc(OCCCO)nc23)cc1 | 59% |  |  | 78% | 32% |  | 38% |  |  | 
